Measured values: ChEMBL document CHEMBL3272214, “2-Deaminoactinomycin D, synthesis and interaction with deoxyribonucleic acid” (J Med Chem, 1977)
Activity calls are given as the source filed them. No cut-off for these calls is given here. *1 amine or outer side, *2 acyl side, *3 side chain or, on linkers, in order; H or OH if unused. Where a SMILES comes first, the peptide text is derived from it. Bridges are numbered along the chain shown (N, C = ends). Roman numbers before positions name the chains, in order. [ ]: non-standard residue; d: D form. Actinocin(1to9) = Cc1c2oc3c(C)ccc(C(=O)[*:2])c3nc-2c(C(=O)[*:1])c(N)c1=O; NMeV = CN[C@H](C(=O)O)C(C)C; Sar = CNCC(=O)O

Key:
[1] = system: Calf thymus DNA; test: Binding affinity to calf thymus DNA assessed as change in melting temperature at 5.2 X 10^-6 M by thermal denaturation assay; format: nucleic-acid assay; details: Bos taurus
In short: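 Calf thymus DNA filtered, concentration set by A259 (ε 6800). Drug in Me2SO diluted into 0.01 M phosphate pH 7.0. Final: drug 5.2×10⁻⁶ M, DNA 5.2×10⁻⁵ M (P), EDTA 1×10⁻⁵ M, 5% Me2SO. Equilibrated at 50 °C, then heated at 18 °C/h while absorbance was recorded. Tm corrected for volume expansion, temperature lag and baseline. ΔTm = Tm(complex) − Tm(DNA).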

[2] = system: L1210; test: Inhibition of DNA synthesis in mouse L1210 cells assessed as [3H]-thymidine incorporation preincubated for 3 hrs before [3H]-thymidine addition measured after 1 hr by scintillation spectrometric analysis; format: functional; details: read-out: ED50 (the source's name)
In short: (§1)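 L1210 cell assay run by a previously described method. Compounds were dissolved in Me2SO and diluted in growth medium to a final 1% Me2SO. The value reported is ED50.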

[3] = system: L1210; test: Inhibition of RNA synthesis in mouse L1210 cells assessed as [3H]-uridine incorporation preincubated for 3 hrs before [3H]-uridine addition measured after 1 hr by scintillation spectrometric analysis; format: functional; details: read-out: ED50 (the source's name); in short: as §1
[4] = system: Calf thymus DNA; test: Binding affinity to calf thymus DNA at 10:1 DNA to drug molar ratio by circular dichroism spectroscopic analysis; format: nucleic-acid assay; details: Bos taurus
[5] = system: Escherichia coli; test: Induction of Escherichia coli omega enzyme-mediated relaxation of Escherichia coli (RR1) pBR313 closed circular DNA at 40 X 10^-12 mol preincubated for 10 mins followed by enzyme-addition measured after 30 mins by agarose gel electrophoretic analysis
In short: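 Plasmid pBR313 was isolated from E. coli RR1 cleared lysate by agarose A50 gel filtration. 1.10 μg DNA in 80 mM potassium phosphate pH 7.6, 3 mM MgCl2, 1 mM EDTA was preincubated with drug (40×10⁻¹² mol) for 10 min at 37 °C. About 300 units of ω enzyme were added for 30 min. The reaction was stopped with EDTA and phenol/chloroform extracted. Read-out was 0.7% agarose slab gel electrophoresis with ethidium staining, compared with ethidium bromide.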

[6] = system: P388; test: Antitumor activity against mouse P388 cells allografted in mouse assessed as increase in life span at 0.108 mg/kg administered qd on day 1, 5 and 9 relative to control; format: functional; details: P388, 24 h
In short: (§2)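 In vivo testing in tumour-bearing mice was run by the NCI Division of Cancer Treatment. Drug was given on a QD 1, 5, 9 schedule, and 15 mg/kg was the highest dose tested. Toxicity was judged by weight loss of treated animals. Activity is expressed as % increase in life-span (ILS) over untreated tumour-bearing controls.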

[7] = system: Calf thymus DNA; test: Binding affinity to calf thymus DNA by NMR spectroscopic analysis; format: nucleic-acid assay; details: Bos taurus
[8] = system: P388; test: Antitumor activity against mouse P388 cells allografted in mouse assessed as increase in life span at 15 mg/kg administered qd on day 1, 5 and 9 relative to control; format: functional; details: P388, 24 h; in short: as §2
[9] = system: P388; test: Antitumor activity against mouse P388 cells allografted in mouse assessed as increase in life span at 1.94 mg/kg administered qd on day 1, 5 and 9 relative to control; format: functional; details: P388, 24 h; in short: as §2
[10] = system: Mus musculus; test: Toxicity in mouse allografted with mouse P388 cells assessed as weight loss at 1.94 to 15 mg/kg administered qd on day 1, 5 and 9; format: organism-based; design: dose 1.94-15 mg/kg
In short: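 Mice were dosed on a QD 1, 5, 9 schedule at doses up to 15 mg/kg. Toxicity was judged by weight loss of treated animals.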

Structure (SMILES)	ΔTm [1]	EC50 [2]	EC50 [3]	Activity [4]	Activity [5]	ILS at 0.108 mg/kg [6]	Activity [7]	ILS at 15 mg/kg [8]	ILS at 1.94 mg/kg [9]	Activity [10]
Cc1c2oc3c(C)ccc(C(=O)N[C@@H]4C(=O)N[C@H](C(C)C)C(=O)N5CCC[C@H]5C(=O)N(C)CC(=O)N(C)[C@@H](C(C)C)C(=O)O[C@@H]4C)c3nc-2c(C(=O)N[C@@H]2C(=O)N[C@H](C(C)C)C(=O)N3CCC[C@H]3C(=O)N(C)CC(=O)N(C)[C@@H](C(C)C)C(=O)O[C@@H]2C)c(O)c1=O	0 °C	> 100 µM	24 µM							
Cc1c2oc3c(C)ccc(C(=O)N[C@@H]4C(=O)N[C@H](C(C)C)C(=O)N5CCC[C@H]5C(=O)N(C)CC(=O)N(C)[C@@H](C(C)C)C(=O)O[C@@H]4C)c3nc-2c(C(=O)N[C@@H]2C(=O)N[C@H](C(C)C)C(=O)N3CCC[C@H]3C(=O)N(C)CC(=O)N(C)[C@@H](C(C)C)C(=O)O[C@@H]2C)c(Cl)c1=O	1.6 °C	86 µM	13 µM	Active	Active					
CC[n+]1c(-c2ccccc2)c2cc(N)ccc2c2ccc(N)cc21					Active					
COc1cccc2c1C(=O)c1c(O)c3c(c(O)c1C2=O)C[C@@](O)(C(C)=O)C[C@@H]3O[C@H]1C[C@H](N)[C@H](O)[C@H](C)O1					Active					
Cc1c2oc3c(C)ccc(C(=O)N[C@@H]4C(=O)N[C@H](C(C)C)C(=O)N5CCC[C@H]5C(=O)N(C)CC(=O)N(C)[C@@H](C(C)C)C(=O)O[C@@H]4C)c3nc-2c(C(=O)N[C@@H]2C(=O)N[C@H](C(C)C)C(=O)N3CCC[C@H]3C(=O)N(C)CC(=O)N(C)[C@@H](C(C)C)C(=O)O[C@@H]2C)c(N)c1=O [DACTINOMYCIN] (I: T[dV]P[Sar][NMeV] / II: T[dV]P[Sar][NMeV]; ester I:1-I:C, II:1-II:C; linker I:N-II:N via Actinocin(1to9))	7.1 °C	0.4 µM	0.009 µM		Active	100%				
Cc1c2oc3c(C)ccc(C(=O)N[C@@H]4C(=O)N[C@H](C(C)C)C(=O)N5CCC[C@H]5C(=O)N(C)CC(=O)N(C)[C@@H](C(C)C)C(=O)O[C@@H]4C)c3nc-2c(C(=O)N[C@@H]2C(=O)N[C@H](C(C)C)C(=O)N3CCC[C@H]3C(=O)N(C)CC(=O)N(C)[C@@H](C(C)C)C(=O)O[C@@H]2C)cc1=O	9.9 °C	63 µM	0.7 µM	Active	Active		Active	92%	46%	Non-toxic
